Laboratory results reported in ChEMBL document CHEMBL4017487, “Design and Synthesis of γ- and δ-Lactam M1 Positive Allosteric Modulators (PAMs): Convulsion and Cholinergic Toxicity of an M1-Selective PAM with Weak Agonist Activity” (J Med Chem, 2017).
Where a chain is given by its changes, count along the chain named.

Tests used:
[1] = Selectivity ratio of EC50 for human muscarinic acetylcholine receptor M4 expressed in CHO cells to EC50 for human muscarinic acetylcholine receptor M1 expressed in CHO cells; type: ADME, cell-based
Rattus norvegicus = experiment: Unbound AUC (0 to 24 hrs) in rat plasma at 5 mg/kg, po administered as single dose; type: ADME, organism-based; settings: in vivo
Summary of the method: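 Rats (3/sex/dose) dosed orally once, 1 or 5 mg/kg as a 0.5% methylcellulose suspension.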

[2] = Intrinsic clearance in human liver microsomes; type: ADME, microsome; settings: read-out: CLH
Canis familiaris [3] = experiment: Toxicity in dog assessed as death at 5 mg/kg, po administered as single dose using spray dried dispersion formulation after 1 day; type: organism-based, Canis lupus familiaris; settings: in vivo, 24 h
Summary of the method: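 Single oral dose in dogs, 1/sex/dose. Spray-dried dispersion formulation: 23% drug loading with 0.5% methylcellulose and 100 mM citrate buffer. Clinical signs were recorded by hours postdose, with animals checked the next morning. Necropsy was performed.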

Mus musculus = experiment: In vivo agonist activity at muscarinic acetylcholine receptor M1 in C57BL/6 mouse assessed as unbound brain concentration required to show 2 fold increase in IP1 accumulation in striatum at 1 to 10 mg/kg, sc measured after 2 hrs; type: organism-based
Summary of the method: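 Cb,u giving a 2-fold rise in striatal IP1 in C57BL/6 mice, estimated by interpolation of individual-mouse IP1 versus free brain exposure data.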

[4] = molecular target: T1, Muscarinic acetylcholine receptor M1 (Rattus norvegicus, UniProt P08482); experiment: Positive allosteric modulation of muscarinic acetylcholine receptor M1 in Sprague-Dawley rat brain hippocampal slices assessed as increase in carbachol-induced firing rate at CA1 pyramidal neurons at 3 uM after 10 mins in presence of M1 antagonist VU0255035 by electrophysiology method
T1 sequence (P08482 whole entry): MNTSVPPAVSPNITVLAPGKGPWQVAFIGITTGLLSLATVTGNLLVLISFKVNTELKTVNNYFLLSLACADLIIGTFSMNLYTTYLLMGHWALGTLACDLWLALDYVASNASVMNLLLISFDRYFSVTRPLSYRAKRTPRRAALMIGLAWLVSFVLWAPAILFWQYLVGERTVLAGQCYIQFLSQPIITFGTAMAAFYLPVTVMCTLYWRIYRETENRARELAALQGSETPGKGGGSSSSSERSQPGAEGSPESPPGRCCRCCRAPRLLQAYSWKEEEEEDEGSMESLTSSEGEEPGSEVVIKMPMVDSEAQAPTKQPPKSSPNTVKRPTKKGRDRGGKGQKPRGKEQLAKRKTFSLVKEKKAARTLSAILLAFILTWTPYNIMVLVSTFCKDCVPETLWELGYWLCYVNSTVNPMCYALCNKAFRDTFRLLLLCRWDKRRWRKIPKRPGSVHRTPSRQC
Summary of the method: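 Hippocampal CA1 spike-rate assay in PAM mode (EC20 carbachol) with a reportedly M1-selective muscarinic antagonist added to the slices.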

[5] = molecular target: T2, Muscarinic acetylcholine receptor M1 (Homo sapiens, UniProt P11229); experiment: Activity at human muscarinic acetylcholine receptor M1 expressed in CHO cells assessed as increase in acetylcholine-induced calcium mobilization incubated for 10 mins by Fluo-8-AM dye based FLIPR assay; type: ADME, cell-based
T2 sequence (P11229 whole entry): T1 sequence (P08482 whole entry) with V5A, S254T, S309P, K320R, G337A, V413I
Summary of the method: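 Calcium-mobilization potentiation assay read on a FLIPR plate reader in the presence of an EC20 concentration of ACh. EC50 is the geometric mean of at least three experiments.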

[6] = molecular target: T2, Muscarinic acetylcholine receptor M1; experiment: Agonist activity at human muscarinic acetylcholine receptor M1 expressed in CHO cells assessed as increase in calcium mobilization at 13 uM incubated for 10 mins by Fluo-8-AM dye based FLIPR assay relative to control; type: cell-based; settings: read-out: %max
Canis familiaris [7] = experiment: Cholinergic toxicity in dog assessed as salivation at 15 mg/kg, po administered as single dose using spray dried dispersion formulation after 1 hr; type: organism-based, Canis lupus familiaris; settings: in vivo
Summary of the method: (§1)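 Dog single oral dose escalation: 1/sex at 5 mg/kg for each formulation; 1 female at 15 mg/kg. Spray-dried dispersion: 23% drug loading with 0.5% methylcellulose and 100 mM citrate buffer. Clinical signs timed in approximate hours postdose; unbound plasma Cmax.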

Canis familiaris [8] = experiment: Cholinergic toxicity in dog assessed as ataxia at 5 mg/kg, po administered as single dose using spray dried dispersion formulation after 2 hrs; type: organism-based, Canis lupus familiaris; settings: in vivo; summary of the method: as §1
Brain [9] = experiment: Unbound brain concentration in scopolamine-induced memory impairment Wistar rat model at 1 mg/kg, sc measured after 1.25 hrs by LC-MS/MS analysis; type: ADME, organism-based; settings: in vivo
[10] = molecular target: T1, Muscarinic acetylcholine receptor M1; experiment: Positive allosteric modulation of muscarinic acetylcholine receptor M1 in Sprague-Dawley rat brain hippocampal slices assessed as increase in carbachol-induced firing rate at CA1 pyramidal neurons after 10 mins by electrophysiology method
Summary of the method: (§2)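 Rat hippocampal slices; spontaneous action potentials recorded from CA1 pyramidal neurons, read as spike rate. Agonist mode has no carbachol; PAM mode uses an EC20 level of carbachol. Top concentration tested was 3 μM.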

Brain [11] = experiment: Unbound brain concentration in amphetamine-induced hyperlocomotion C57BL/6 mouse at 3.2 mg/kg, sc measured after 1 hr by LC-MS/MS analysis; type: ADME, organism-based; settings: in vivo
Summary of the method: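 Satellite group of C57BL/6 mice from the amphetamine-stimulated locomotor study, N = 2/dose at 0.32, 1 and 3.2 mg/kg. Dosed sc as a solution in 10/90 Cremophor/water. Unbound plasma and brain concentrations measured at T = 1 h.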

Canis familiaris [12] = experiment: Cholinergic toxicity in dog assessed as emesis at 5 mg/kg, po administered as single dose using shydroxypropyl cellulose/docusate sodium formulation after 0.5 to 1.3 hrs; type: organism-based, Canis lupus familiaris; settings: in vivo
Summary of the method: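 Single-dose oral dose-escalation study, 1 dog/sex/dose. The 5 mg/kg dose was given as a nanosuspension in hydroxypropyl cellulose SL with 0.05% docusate sodium in purified water. Cholinergic clinical signs were recorded at approximate hours postdose, alongside unbound plasma Cmax.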

[13] = molecular target: T1, Muscarinic acetylcholine receptor M1; experiment: Agonist activity at muscarinic acetylcholine receptor M1 in Sprague-Dawley rat brain hippocampal slices assessed as increase in firing rate at CA1 pyramidal neurons after 10 mins by electrophysiology method; summary of the method: as §2
[14] = Ratio of AUC in iv or po dosed mouse brain to plasma; type: ADME, organism-based; settings: read-out: Ratio AUC
Summary of the method: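 Brain/plasma ratio computed from AUC of total drug in brain and total drug in plasma.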

[15] = Unbound plasma concentration in dog at 0.5 mg/kg, po or 0.1 mg/kg, iv administered as single bolus dose; type: ADME, organism-based, Canis lupus familiaris
Summary of the method: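 Dog PK: IV bolus given as a solution, 0.1 mg/kg in 20% HPBCD; oral dose given as a suspension, 0.5 mg/kg in 0.5% methylcellulose. Fraction unbound in plasma determined.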

With `Cc1cc2c(cc1Cc1ccc(-c3cocn3)cc1)C(=O)N([C@H]1CCOC[C@@H]1O)C2` the “Ratio EC50” value [1] was greater than 200, the fAUC (Rattus norvegicus) was 4.927 µM·h and the CLint scaled [2] was less than 8 mL/min/kg. For the same molecule, the Activity (Canis familiaris [3]) was “Toxic”, the “Drug uptake(free)” value (Mus musculus) was 22 nM and the Activity [4] was “Not Active”. The KA [5] was 1.3 µM, the Emax at 13 µM [6] was 23% and the Activity (Canis familiaris [7]) was “Toxic”. The Activity (Canis familiaris [8]) was “Toxic”, the “Drug uptake(free)” value (Brain [9]) was 13 nM and the Activity [10] was “Dose-dependent effect”. The “Drug uptake(free)” value (Brain [11]) was 32 nM, the Activity (Canis familiaris [12]) was “Toxic” and the Activity [13] was “Not Active”. For the same molecule, the Kp [14] was 0.1 and the fraction unbound [15] was 0.059.
